Measured values from ChEMBL document CHEMBL1132278, “Discovery of novel antitumor sulfonamides targeting G1 phase of the cell cycle” (J Med Chem, 1999).
Converted amounts (≈) assume the structure as drawn.

Columns and labels:
Type in all cases: functional, cell-based
[1] = tested on: MC-38; assay: In vitro antiproliferative activity against colon 38 murine adenocarcinoma; settings: Mus musculus
In short: (§1)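 RPMI1640 with 10% FBS; seeded at 2.5×10³ cells/well for KB and colon 38, 1.25×10³ cells/well for P388; preincubated 24 h at 37 °C, 5% CO2. DMSO stocks were diluted 3-fold serially in medium, with 200 μg/mL the top dilution. Exposure was continuous for 3 days, then MTT for 1–2 h. Formazan was read in DMSO at 540/660 nm, and IC50 was taken by least squares.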

[2] = tested on: P388; assay: Antiproliferative activity against P388 murine leukemia in vitro; settings: Mus musculus; in short: as §1
[3] = tested on: KB; assay: Antiproliferative activity against KB human nasopharynx carcinoma in vitro; in short: as §1

Structure (SMILES)	IC50 [1] [µg/mL]	IC50 [2] [µg/mL]	IC50 [3] [µg/mL]
N#Cc1ccccc1S(=O)(=O)Nc1cccc2c(C#N)c[nH]c12	2.8 (≈ 8.69 µM)	14 (≈ 43.4 µM)	61 (≈ 189 µM)
CS(=O)(=O)Nc1cccc(S(=O)(=O)Nc2cccc3c(Cl)c[nH]c23)c1	1.5 (≈ 3.75 µM)	4.8 (≈ 12 µM)	26 (≈ 65 µM)
COc1ccc(S(=O)(=O)Nc2cccc3c(C#N)c[nH]c23)cc1	0.17 (≈ 0.519 µM)	0.17 (≈ 0.519 µM)	1.4 (≈ 4.28 µM)
CS(=O)(=O)Nc1ccccc1S(=O)(=O)Nc1cccc2c(Cl)c[nH]c12	45 (≈ 113 µM)	18 (≈ 45 µM)	18 (≈ 45 µM)
N#Cc1cccc(S(=O)(=O)Nc2cccc3c(C#N)c[nH]c23)c1	0.09 (≈ 0.279 µM)	0.2 (≈ 0.62 µM)	8.2 (≈ 25.4 µM)
O=C(O)c1ccc(S(=O)(=O)Nc2cccc3c(Cl)c[nH]c23)cc1	> 100	> 100	> 100
NC(=O)c1ccc(S(=O)(=O)Nc2cccc3c(Cl)c[nH]c23)cc1	0.19 (≈ 0.543 µM)	0.87 (≈ 2.49 µM)	21 (≈ 60 µM)
CS(=O)(=O)Nc1ccc(S(=O)(=O)Nc2cccc3c(C#N)c[nH]c23)cc1	1.2 (≈ 3.07 µM)	3.5 (≈ 8.96 µM)	15 (≈ 38.4 µM)
CS(=O)(=O)Nc1ccc(S(=O)(=O)Nc2cccc3c(Cl)c[nH]c23)cc1	0.26 (≈ 0.65 µM)	1.6 (≈ 4 µM)	12 (≈ 30 µM)
NS(=O)(=O)Cc1ccc(S(=O)(=O)Nc2cccc3c(Cl)c[nH]c23)cc1	0.12 (≈ 0.3 µM)	0.15 (≈ 0.375 µM)	13 (≈ 32.5 µM)
Cc1ccc(S(=O)(=O)Nc2cccc3cc[nH]c23)cc1	2.4 (≈ 8.38 µM)	4.3 (≈ 15 µM)	2.2 (≈ 7.68 µM)
COc1ccc(S(=O)(=O)Nc2cccc3c(Cl)c[nH]c23)cc1	0.2 (≈ 0.594 µM)	0.76 (≈ 2.26 µM)	0.55 (≈ 1.63 µM)
Nc1ccc(S(=O)(=O)Nc2cccc3cc[nH]c23)cc1	6.1 (≈ 21.2 µM)	14 (≈ 48.7 µM)	36 (≈ 125 µM)
Nc1ccc(S(=O)(=O)Nc2cccc3c(Cl)c[nH]c23)cc1	0.23 (≈ 0.715 µM)	0.81 (≈ 2.52 µM)	10 (≈ 31.1 µM)
N#Cc1ccc(S(=O)(=O)Nc2cccc3c(Cl)c[nH]c23)cc1	0.13 (≈ 0.392 µM)	1.4 (≈ 4.22 µM)	11 (≈ 33.2 µM)
COc1ccc(S(=O)(=O)Nc2cccc3cc[nH]c23)cc1	1.5 (≈ 4.96 µM)	1.1 (≈ 3.64 µM)	0.67 (≈ 2.22 µM)
O=S(=O)(Nc1cccc2cc[nH]c12)c1ccc(Cl)cc1	7 (≈ 22.8 µM)	6 (≈ 19.6 µM)	6 (≈ 19.6 µM)
CNS(=O)(=O)c1ccc(S(=O)(=O)Nc2cccc3c(Cl)c[nH]c23)cc1	0.24 (≈ 0.6 µM)	0.9 (≈ 2.25 µM)	15 (≈ 37.5 µM)
N#Cc1ccc(S(=O)(=O)Nc2cccc3cc[nH]c23)cc1	1.8 (≈ 6.05 µM)	4.2 (≈ 14.1 µM)	8.5 (≈ 28.6 µM)
N#Cc1c[nH]c2c(NS(=O)(=O)c3ccc(C(N)=O)cc3)cccc12	0.68 (≈ 2 µM)	2.5 (≈ 7.35 µM)	15 (≈ 44.1 µM)
N#Cc1ccc(S(=O)(=O)Nc2cccc3c(C#N)c[nH]c23)cc1	0.12 (≈ 0.372 µM)	0.53 (≈ 1.64 µM)	33 (≈ 102 µM)
N#Cc1c[nH]c2c(NS(=O)(=O)c3ccc(C(=O)O)cc3)cccc12	> 100	> 100	> 100
N#Cc1c[nH]c2c(NS(=O)(=O)c3ccc(N)cc3)cccc12	0.28 (≈ 0.896 µM)	0.72 (≈ 2.31 µM)	4.4 (≈ 14.1 µM)
COc1ccc(S(=O)(=O)Nc2cccnc2Nc2ccc(O)cc2)cc1 [ABT-751]	–	0.32 (≈ 0.862 µM)	–
NS(=O)(=O)c1ccc(S(=O)(=O)Nc2cccc3c(Cl)c[nH]c23)cc1 [INDISULAM]	0.1 (≈ 0.259 µM)	0.45 (≈ 1.17 µM)	4.4 (≈ 11.4 µM)
